# Calls of active or inactive are those of the source. Unless noted, the rule behind the calls is not given here.
# Assays:
# [1] = Activation of alpha-galactosidase using 4-MU-alpha-galactose as substrate
# Brain [2] = experiment: AUC (infinity) in C57BL/6 mouse brain at 50 mg/kg, ip; assay type: ADME, organism-based; design: dose 50 mg/kg, route intraperitoneal, time infinity; settings: in vivo
# In short: (§1)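 Male C57BL/6 mice, 18−26 g, given a single ip dose of 50 mpk in 20% PEG 400 + 80% (20% HP-β-CD). Plasma, brain and liver were sampled, and brain and liver were homogenized in 3 volumes of PBS pH 7.4 (dilution factor 4). Analysis was by LC−MS/MS. Mean profiles N = 3.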
# Brain [3] = experiment: Half life in C57BL/6 mouse brain at 50 mg/kg, ip; assay type: ADME, organism-based; design: dose 50 mg/kg, route intraperitoneal; settings: in vivo; in short: as §1
# [4] = Cytotoxicity against human dermal fibroblasts expressing wild type GCase at 5 uM after 6 days; assay type: cell-based; settings: fibroblast, 144 h
# In short: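 Fibroblasts of the stated genotype were seeded at 5000 cells/well. After 1 day they were switched to OPTI-MEM with 5% FBS and treated 6 days with compound. Viability was read by CellTiter-Glo luminescence on a parallel plate.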
# Brain [5] = experiment: Cmax in C57BL/6 mouse brain at 50 mg/kg, ip; assay type: ADME, organism-based; design: dose 50 mg/kg, route intraperitoneal; settings: in vivo; in short: as §1
# Liver [6] = experiment: Metabolic stability in CD1 mouse liver microsomes assessed as compound remaining at 1 uM after 60 mins by LC/MS/MS analysis in absence of NADPH; assay type: ADME, Microsome; settings: 1 h
# In short: (§2)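 Compound at 1 μM was incubated in duplicate with CD-1 mouse liver microsomes at 37 °C in 100 mM potassium phosphate pH 7.4 with 3 mM MgCl₂, with or without 2 mM NADPH, for 60 min. Reaction was quenched in cold acidified MeCN with internal standard. Parent was quantified by LC−MS/MS as percent of time zero.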
# Liver [7] = experiment: Metabolic stability in CD1 mouse liver microsomes assessed as compound remaining at 1 uM after 60 mins by LC/MS/MS analysis in presence of NADPH; assay type: ADME, Microsome; settings: 1 h; in short: as §2
# Caco-2 [8] = experiment: Apparent permeability of the compound from basal to apical side of human Caco2 cells after 2 hrs; assay type: ADME, cell-based; settings: caco-2, 2 h
# In short: (§3)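 Caco-2 monolayers were grown 3 weeks, with integrity checked by Lucifer yellow. Compound was added apically (pH 6.5 HBSS/HEPES/glucose buffer) or basolaterally (pH 7.4) and incubated 2 h. Transfer was quantified by LC−MS/MS and expressed as P_app. Efflux ratio is P_app B→A over A→B.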
# [9] = system: T1, Lysosomal acid glucosylceramidase (Homo sapiens), P04062 [N409S]; experiment: Activation of Glucocerebrosidase N370S/N370S mutant translocation to lysosome in Gaucher patient dermal fibroblasts incubated for 6 days by LAMP2 colocalization-based laser scanning confocal microscopic analysis relative to vehicle-treated control
# T1 sequence (whole entry): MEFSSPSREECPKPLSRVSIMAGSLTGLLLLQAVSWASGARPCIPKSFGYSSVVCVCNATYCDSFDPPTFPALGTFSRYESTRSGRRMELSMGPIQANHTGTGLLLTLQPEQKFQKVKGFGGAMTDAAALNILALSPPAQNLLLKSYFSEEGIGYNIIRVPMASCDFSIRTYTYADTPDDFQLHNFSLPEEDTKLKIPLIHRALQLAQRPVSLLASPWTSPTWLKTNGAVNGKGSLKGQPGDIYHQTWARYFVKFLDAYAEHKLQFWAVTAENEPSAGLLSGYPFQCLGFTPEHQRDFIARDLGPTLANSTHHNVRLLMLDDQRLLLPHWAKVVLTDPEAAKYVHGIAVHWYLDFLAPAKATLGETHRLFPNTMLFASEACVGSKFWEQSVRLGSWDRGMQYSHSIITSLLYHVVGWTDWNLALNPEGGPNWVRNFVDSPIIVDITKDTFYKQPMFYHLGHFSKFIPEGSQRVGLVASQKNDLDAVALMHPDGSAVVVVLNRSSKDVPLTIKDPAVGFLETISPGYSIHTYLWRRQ
# In short: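 N370S/N370S Gaucher dermal fibroblasts were treated 6 days at 1, 5 or 25 μM, with DMSO vehicle control. Cells were fixed in 3% paraformaldehyde, permeabilized with Triton-X and stained with anti-GCase R386 (Alexa555), anti-LAMP-2 (Alexa488) and DAPI. Confocal imaging used constant laser settings, scoring GCase/LAMP-2 colocalization.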
# Liver [10] = experiment: Tmax in C57BL/6 mouse liver at 50 mg/kg, ip; assay type: ADME, organism-based; design: dose 50 mg/kg, route intraperitoneal; settings: in vivo; in short: as §1
# [11] = system: T1, Lysosomal acid glucosylceramidase (Homo sapiens), P04062 [N409S]; experiment: Activation of glucocerebrosidase N370S mutant in Gaucher patient spleen homogenates using 4-methylumbelliferone-Glc as substrate assessed as half-maximal activation concentration incubated for 5 mins prior to substrate addition measured after 30 to 45 mins by fluorimetric analysis; assay type: tissue-based
# In short: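 Spleen homogenate (27 μg final) in pH 5 citrate/phosphate buffer with KCl, NaCl, MgCl₂ and 0.01% Tween-20. Compound was titrated 0.5 nM to 58 μM and preincubated 5 min at room temperature. Reaction used 1 mM 4MU-Glc for 30−45 min at 37 °C and was stopped with NaOH/glycine pH 10. Read-out was fluorescence at Ex 365/Em 440 nm. AC₅₀ is the average of N = 2.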
# [12] = system: T1, Lysosomal acid glucosylceramidase (Homo sapiens), P04062 [N409S]; experiment: Activation of glucocerebrosidase N370S mutant using C12-BODIPY-GlcCer as substrate assessed as half-maximal activation concentration incubated for 5 mins prior to substrate addition measured after 30 to 45 mins by HPLC analysis
# In short: (§4)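 N370S/N370S patient spleen homogenate at 140 μg/well. Compound was tested at 9 concentrations, 1:2 dilutions from 50 μM. Substrate was 2 mM 4MU-Glc or the C12-BODIPY substrate at 25 μM; other conditions as the plate assay. Stopped reactions were separated on C18 HPLC with fluorescence detection: 4MU at 365/440 nm, C12-BODIPY-Cer at 506/540 nm.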
# [13] = Ratio of AUClast in brain to AUClast in plasma in C57BL/6 mouse at 50 mg/kg, ip; assay type: ADME, organism-based; design: dose 50 mg/kg, route intraperitoneal; in short: as §1
# Caco-2 [14] = experiment: Apparent permeability of the compound from apical to basal side of human Caco2 cells after 2 hrs; assay type: ADME, cell-based; settings: caco-2, 2 h; in short: as §3
# [15] = system: T1, Lysosomal acid glucosylceramidase (Homo sapiens), P04062 [N409S]; experiment: Activation of wild type glucocerebrosidase translocation to lysosome in human dermal fibroblast isolated from N370S carrier incubated for 6 days by LAMP2 co-localization-based laser scanning confocal microscopic analysis relative to vehicle-treated control
# [16] = system: T1, Lysosomal acid glucosylceramidase (Homo sapiens), P04062 [N409S]; experiment: Activation of glucocerebrosidase N370S mutant using 4-methylumbelliferone-beta-Glc as substrate incubated for 5 mins prior to substrate addition measured after 30 to 45 mins by HPLC analysis; in short: as §4
compound,measurement,setting,value
C#Cc1ccc(NC(=O)c2cnn3c(C)cc(C)nc23)cc1,Activity,[1],inactive
same,AUC,Brain [2],1390 ng·h/mL
same,t1/2,Brain [3],18.2 h
same,Activity,[4],Non-toxic
same,Cmax,Brain [5],2760 nM
same,Stability,Liver [6],42%
same,Stability,Liver [7],45%
same,Papp,Caco-2 [8],2 ×10⁻⁶ cm/s
same,Activity,[9],Active
same,Tmax,Liver [10],0.25 h
same,Activity,[11],0.36 µM
same,Activity,[12],inactive
same,Ratio AUC,[13],290%
same,Papp,Caco-2 [14],6 ×10⁻⁶ cm/s
same,Activity,[15],Active
same,Activity,[16],Dose-dependent effect
